Source: ChEMBL document CHEMBL4138314, “Synthesis and Evaluation of N-Phenyl-3-sulfamoyl-benzamide Derivatives as Capsid Assembly Modulators Inhibiting Hepatitis B Virus (HBV)” (J Med Chem, 2018)
Converted amounts (≈) assume the structure as drawn. The source made the active and inactive calls. The calls are words filed in the database; no cut-off is given here.

Tests used:
Hepatitis B virus [1] = assay: Induction of HBV capsid core protein CP149 aggregation assessed as ratio between area under the curve for observed amount of core dimer and area under the curve for aggregated core protein at 20 uM after 24 hrs by size exclusion chromatographic analysis
Outline: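 Recombinant HBV core assembly domain (aa 1–149, Cp149) was incubated with compound at 20 µM for 24 h, with a no-compound control run in parallel. Size exclusion chromatography gave the ratio of Cp149 dimer AUC to aggregated Cp149 AUC.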

[2] = Drug metabolism in human liver microsomes at 1 uM after 15 mins by LC-MS/MS analysis; format: ADME, microsome; settings: read-out: Drug metabolism
Outline: (§1)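 Compound incubated 15 min with human or mouse liver microsomes; stability expressed as percent turnover (metabolised) at 15 min.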

[3] = Cytotoxicity against human HepG2 cells after 4 days by resazurin assay; format: cell-based
[4] = Kinetic solubility of the compound at pH 7.4 after 4 hrs by UPLC-UV analysis; format: physicochemical; settings: buffer, read-out: Kinetic_solubility
[5] = Drug metabolism in mouse liver microsomes at 1 uM after 15 mins by LC-MS/MS analysis; format: ADME, microsome; settings: read-out: Drug metabolism; outline: as §1
Hepatitis B virus [6] = assay: Antiviral activity against Hepatitis B virus infected in human HepG2.117 cells assessed as inhibition of viral DNA level after 3 days by real time PCR; format: functional, organism-based; settings: HepG2.117, 72 h
HBV genotype D = assay: Antiviral activity against HBV genotype D infected in human HepG2.2.15 cells assessed as inhibition of viral DNA level treated twice for 3 days measured after 6 days by real time PCR; format: functional, organism-based; settings: Hepatitis B virus
[7] = target: Core antigen (Hepatitis B virus) (UniProt Q03732); assay: Induction of HBV Maleimidyl BoDIPY-FL-labeled capsid Cp*150 mutant aggregation incubated for 30 mins measured every 10 secs for 30 mins by fluorescence quenching assay
Core antigen (Hepatitis B virus), sequence (Q03732 as listed by the source): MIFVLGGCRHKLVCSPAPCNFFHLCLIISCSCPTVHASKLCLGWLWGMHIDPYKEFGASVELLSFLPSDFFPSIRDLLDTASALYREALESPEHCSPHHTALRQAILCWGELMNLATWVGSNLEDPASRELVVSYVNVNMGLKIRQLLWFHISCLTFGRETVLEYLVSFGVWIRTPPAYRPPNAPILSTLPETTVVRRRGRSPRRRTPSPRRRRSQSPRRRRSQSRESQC

| SMILES | Ratio (Hepatitis B virus [1]) | metabolised at 0.25 h, 1 µM [2] | CC50 at 96 h [3] | solubility kinetic at 4 h [4] | metabolised at 0.25 h, 1 µM [5] | EC50 (Hepatitis B virus [6]) | EC50 (HBV genotype D) | Activity [7] |
| --- | --- | --- | --- | --- | --- | --- | --- | --- |
| O=C(Nc1ccc(F)cc1)c1cccc(S(=O)(=O)N2CCCCC2)c1 | 0.4 | 65% | 70.4 µM | 9 µM (≈ 3.26 µg/mL) | 99% | 2.7 µM | 4.5 µM | – |
| O=C(Nc1ccc(F)cc1)c1cccc(NC(=O)C2CCCCC2)c1 | 7.2 | 55% | 57.7 µM | 7 µM (≈ 2.38 µg/mL) | 87% | > 25 µM | 62.2 µM | – |
| Cc1cc(NC(=O)c2cccc(S(=O)(=O)NC3CCCC3)c2)ccc1F | 0.02 | 66% | 48.2 µM | 33 µM (≈ 12.4 µg/mL) | 97% | 0.42 µM | 0.1 µM | Active |
| O=C(Nc1ccc(F)cc1)c1cccc(NS(=O)(=O)C2CCCCC2)c1 | 0.3 | 46% | 33.6 µM | 86 µM (≈ 32.4 µg/mL) | 91% | 2.2 µM | 1.1 µM | – |
| O=C(Nc1ccc(F)cc1)c1cccc(S(=O)(=O)NC2CCCCC2)c1 | 0.2 | 69% | > 25 µM | 43 µM (≈ 16.2 µg/mL) | 93% | 0.58 µM | – | – |
| O=C(Nc1cc(F)cc(F)c1)c1cccc(S(=O)(=O)NC2CCCC2)c1 | – | 79% | > 25 µM | 28 µM (≈ 10.7 µg/mL) | 100% | 0.78 µM | 0.28 µM | Active |
| CC(C)(C)NS(=O)(=O)c1cccc(C(=O)Nc2ccc(F)cc2)c1 | 0.9 | 15% | 52.5 µM | 1 µM (≈ 0.35 µg/mL) | 31% | 2.28 µM | 1.24 µM | – |
| O=C(Nc1cccc(S(=O)(=O)NC2CCCCC2)c1)c1ccccc1 | 7 | 99% | > 25 µM | 10 µM (≈ 3.58 µg/mL) | 100% | > 25 µM | 9.6 µM | – |
| O=C(Nc1ccc(F)cc1)c1cccc(S(=O)(=O)N2CCOCC2)c1 | 0.6 | 27% | > 100 µM | > 100 µM | 69% | 11 µM | 8.49 µM | – |
| CN(C)S(=O)(=O)c1cccc(C(=O)Nc2ccc(F)cc2)c1 | 1.4 | 50% | > 100 µM | 43 µM (≈ 13.9 µg/mL) | 89% | 2.99 µM | 5.02 µM | – |
| O=C(Nc1cccc2ccccc12)c1cc(S(=O)(=O)NC2CCCCC2)ccc1F | – | 94% | > 25 µM | 12 µM (≈ 5.12 µg/mL) | 100% | > 25 µM | 15.6 µM | inactive |
| O=C(Nc1ccc(F)c(F)c1)c1cccc(S(=O)(=O)NC2CCCC2)c1 | – | 45% | > 25 µM | 46 µM (≈ 17.5 µg/mL) | 86% | 0.36 µM | 0.093 µM | Active |
| O=C(Nc1ccccc1)c1cc(S(=O)(=O)NC2CCCCC2)ccc1F | 0.1 | 63% | > 25 µM | 21 µM (≈ 7.91 µg/mL) | 100% | 0.6 µM | 0.66 µM | – |
